Activity calls are given as the source filed them. The calls are words filed in the database; no cut-off is given here.
Tests used:
Plasmepsin I = Plasmepsin I (Plasmodium falciparum, UniProt P39898); assay: Inhibition of Plasmodium falciparum recombinant PLM1
Procedure, shortened: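 Recombinant proPfPLM I from E. coli BL21 Star (DE3) pLysS inclusion bodies, refolded and purified by anion exchange and size exclusion. Initial rates of cleavage of chromogenic Lys-Pro-Ile-Leu-Phe-Nph-Arg-Leu read spectrophotometrically. Ki from fits: Morrison competitive tight-binding equation, or for weaker binders at least six substrate and two or more inhibitor levels, competitive model.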

Plasmepsin II = Plasmepsin II (Plasmodium falciparum, UniProt P46925); assay: Inhibition of Plasmodium falciparum recombinant PLM2
Procedure, shortened: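 Recombinant pro-PLM II (E. coli BL21(DE3) pLysS, refolded from inclusion bodies) activated in 100 mM sodium acetate pH 4.7, 37 °C, 90 min. Cleavage of Lys-Glu-Phe-Val-Phe-NPhe-Ala-Leu-Lys followed at 300 nm. Inhibitors at 1-100 nM, 1% DMSO final. Ki from IC50 via Cheng-Prusoff using Michaelis-Menten Km. Mean ± SD, at least two experiments in triplicate.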

Plasmodium falciparum [1] = assay: Antiplasmodial activity against chloroquine-sensitive Plasmodium falciparum D10; assay type: functional, organism-based
Procedure, shortened: (§1)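 P. falciparum (D10 and W2) grown in human A+ red cells, RPMI 1640 with 10% heat-inactivated A+ plasma, 37 °C, 1% O2/5% CO2/94% N2. Asynchronous cultures, 1-1.5% parasitemia, 1% hematocrit, exposed to serial dilutions (DMSO <1% final) for 72 h. IC50 is the mean of ≥3 experiments in duplicate.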

Plasmodium falciparum [2] = assay: Antiplasmodial activity against chloroquine-resistant Plasmodium falciparum W2; assay type: functional, organism-based; procedure, shortened: as §1
[3] = target: Cathepsin D (Homo sapiens) (UniProt P07339); assay: Inhibition of human cathepsin D at 2 uM
[4] = target: Plasmepsin II (Plasmodium falciparum) (UniProt P46925); assay: Inhibition of Plasmodium falciparum PLM2-induced human hemoglobin cleavage by SDS-PAGE
Procedure, shortened: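 Hemoglobin (10 µg) digested by preactivated recombinant PLM II (200 ng) in 100 mM sodium acetate, pH 4.7, 37 °C, with vehicle or inhibitor for 0, 10, 30 and 60 min. Stopped with SDS loading dye, boiled 5 min, resolved on 18% polyacrylamide gel.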

[5] = target: Cathepsin D (Homo sapiens) (UniProt P07339); assay: Inhibition of human cathepsin D at 100 uM
[6] = target: Cathepsin D (Homo sapiens) (UniProt P07339); assay: Inhibition of human cathepsin D at 5 uM
[7] = Cytotoxicity against human skin fibroblast at 100 uM by MTT assay; assay type: cell-based
Procedure, shortened: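 Primary human skin-biopsy fibroblasts, 8 × 10⁴ per well, grown in DMEM with 10% fetal calf serum, 1% penicillin/streptomycin and 1% L-glutamine. Proliferation followed by MTT test with or without compounds up to 100 µM.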

Chain of Plasmepsin II (P46925 whole entry): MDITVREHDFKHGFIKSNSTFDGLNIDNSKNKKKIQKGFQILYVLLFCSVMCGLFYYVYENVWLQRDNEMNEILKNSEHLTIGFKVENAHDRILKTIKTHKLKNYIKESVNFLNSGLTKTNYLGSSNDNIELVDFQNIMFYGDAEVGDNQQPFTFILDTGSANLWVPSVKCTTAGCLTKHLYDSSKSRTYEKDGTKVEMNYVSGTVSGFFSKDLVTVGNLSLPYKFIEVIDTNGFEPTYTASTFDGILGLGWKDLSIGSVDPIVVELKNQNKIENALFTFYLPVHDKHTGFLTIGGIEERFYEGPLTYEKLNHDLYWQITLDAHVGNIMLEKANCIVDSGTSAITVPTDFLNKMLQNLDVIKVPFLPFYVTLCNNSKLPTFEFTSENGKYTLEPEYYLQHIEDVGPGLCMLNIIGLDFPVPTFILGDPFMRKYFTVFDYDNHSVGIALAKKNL
Chain of Cathepsin D (Homo sapiens) (P07339 65-162 limits assumed): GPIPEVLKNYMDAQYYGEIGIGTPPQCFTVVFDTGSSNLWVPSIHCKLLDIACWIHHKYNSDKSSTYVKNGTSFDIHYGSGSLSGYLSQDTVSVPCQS
Chain of Cathepsin D (Homo sapiens) (P07339 169-412 limits assumed): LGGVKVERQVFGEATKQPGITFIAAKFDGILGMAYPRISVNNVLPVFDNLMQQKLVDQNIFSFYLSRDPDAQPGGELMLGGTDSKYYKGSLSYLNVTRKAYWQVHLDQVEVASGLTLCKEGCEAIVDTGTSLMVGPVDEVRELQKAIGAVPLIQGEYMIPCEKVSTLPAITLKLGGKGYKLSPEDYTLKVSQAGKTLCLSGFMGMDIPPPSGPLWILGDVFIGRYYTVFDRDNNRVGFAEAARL
Chain of Plasmepsin I (P39898 whole entry): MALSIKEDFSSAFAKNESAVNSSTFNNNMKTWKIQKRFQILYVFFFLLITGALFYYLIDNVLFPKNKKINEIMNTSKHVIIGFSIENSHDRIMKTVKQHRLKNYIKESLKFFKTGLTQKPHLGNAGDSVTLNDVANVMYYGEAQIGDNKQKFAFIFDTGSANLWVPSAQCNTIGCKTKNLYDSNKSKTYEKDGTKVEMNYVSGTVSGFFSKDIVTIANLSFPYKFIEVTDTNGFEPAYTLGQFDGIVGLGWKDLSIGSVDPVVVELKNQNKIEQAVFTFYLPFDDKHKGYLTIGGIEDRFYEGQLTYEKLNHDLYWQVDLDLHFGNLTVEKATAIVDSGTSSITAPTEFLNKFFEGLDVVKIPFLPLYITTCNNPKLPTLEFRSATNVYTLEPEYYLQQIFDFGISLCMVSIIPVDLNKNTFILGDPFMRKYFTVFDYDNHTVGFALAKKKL
Chain of Plasmepsin II (Plasmodium falciparum) (P46925 125-453 limits assumed): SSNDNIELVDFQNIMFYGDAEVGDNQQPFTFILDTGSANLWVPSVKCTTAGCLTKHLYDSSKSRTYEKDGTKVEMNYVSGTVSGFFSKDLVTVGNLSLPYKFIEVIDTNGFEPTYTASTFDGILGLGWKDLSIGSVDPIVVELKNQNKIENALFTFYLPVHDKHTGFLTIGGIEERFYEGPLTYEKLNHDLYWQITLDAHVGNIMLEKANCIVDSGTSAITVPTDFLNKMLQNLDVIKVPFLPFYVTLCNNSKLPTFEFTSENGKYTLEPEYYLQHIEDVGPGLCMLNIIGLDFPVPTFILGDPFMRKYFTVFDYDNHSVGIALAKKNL

Structure (SMILES) | Ki (Plasmepsin I) [nM] | Ki (Plasmepsin II) [nM] | IC50 (Plasmodium falciparum [1]) [nM] | IC50 (Plasmodium falciparum [2]) [nM] | inhibition [3] [%] | Activity [4] | inhibition [5] [%] | inhibition [6] [%] | Activity [7] [%]
CCCCNC(=O)C[C@H](O)[C@H](CC(C)C)NC(=O)[C@@H](NC(=O)c1ccc(Oc2ccc(C(=O)N[C@@H](CC(C)C)C(=O)N[C@@H](CC(C)C)C(=O)NCCCC(C)Nc3cc(OC)cc4cccnc34)cc2)cc1)C(C)CC (some centres not stated) | 58 | 103 | 3600 | 1700 |  |  |  |  | 
CCCCNC(=O)C[C@H](O)[C@H](CC(C)C)NC(=O)[C@@H](NC(=O)c1ccc(Oc2ccc(C(=O)N[C@@H](CC(C)C)C(=O)N[C@@H](CCCCNC(=O)OC(C)(C)C)C(=O)NCCCC(C)Nc3cc(OC)cc4cccnc34)cc2)cc1)C(C)CC (some centres not stated) | 230 | 403 | 4050 | 3500 |  |  |  |  | 
CCCCNC(=O)C[C@H](O)[C@H](CC(C)C)NC(=O)[C@@H](NC(=O)COc1ccc2ccccc2c1)[C@@H](C)CC | 727 | 58.9 | 22700 | 15400 |  |  |  |  | 
CCCCNC(=O)C[C@H](O)[C@H](CC(C)C)NC(=O)[C@@H](NC(=O)c1ccc(Oc2ccc(C(=O)N[C@@H](C)C(=O)N[C@@H](C)C(=O)NCCCC(C)Nc3cc(OC)cc4cccnc34)cc2)cc1)[C@@H](C)CC (some centres not stated) | 1 | 3.9 | 1300 | 1200 |  |  |  |  | 
CCCCNC(=O)C[C@H](O)[C@H](CC(C)C)NC(=O)[C@@H](NC(=O)c1ccc(Oc2ccc(C(=O)N[C@@H](C)C(=O)N[C@@H](CCCCN)C(=O)NCCCC(C)Nc3cc(OC)cc4cccnc34)cc2)cc1)[C@@H](C)CC (some centres not stated) | 33 | 10.6 | 800 | 1400 |  |  |  |  | 
CCCCNC(=O)C[C@H](O)[C@H](CC(C)C)NC(=O)[C@@H](NC(=O)c1ccc(Oc2ccc(C(=O)N[C@@H](CC(C)C)C(=O)NCCCC(C)Nc3cc(OC)cc4cccnc34)cc2)cc1)[C@@H](C)CC (some centres not stated) | 765 | 12.1 | 700 | 500 | 30 | Active |  |  | 
CCCCNC(=O)C[C@H](O)[C@H](CC(C)C)NC(=O)[C@@H](NC(=O)c1ccc(Oc2ccc(C(=O)N[C@@H](CC(C)C)C(=O)N[C@@H](CCCCNC(=O)OC(C)(C)C)C(=O)OCCC)cc2)cc1)C(C)CC (some centres not stated) | 17 | 11 | 100 | 100 |  | Active | 37 |  | 
CCCCNC(=O)C[C@H](O)[C@H](CC(C)C)NC(=O)[C@@H](NC(=O)c1ccc(Oc2ccc(C(=O)N[C@@H](CC(C)C)C(=O)N[C@@H](C)C(=O)NCCCC(C)Nc3cc(OC)cc4cccnc34)cc2)cc1)[C@@H](C)CC (some centres not stated) | 74 | 26.3 | 200 | 300 |  | Active |  | 50 | 15
CCCCNC(=O)C[C@H](O)[C@H](CC(C)C)NC(=O)[C@@H](NC(=O)c1ccc(Oc2ccc(C(=O)N[C@@H](CC(C)C)C(=O)N[C@@H](CCCCN)C(=O)OCCC)cc2)cc1)C(C)CC (some centres not stated) | 11 | 9.9 | 4500 | 3800 |  |  |  |  | 
CCCCNC(=O)C[C@H](O)[C@H](CC(C)C)NC(=O)[C@@H](NC(=O)c1ccc(Oc2ccc(C(=O)NCCCC(C)Nc3cc(OC)cc4cccnc34)cc2)cc1)[C@@H](C)CC (some centres not stated) | 81 | 11.2 | 2200 | 2000 |  |  |  |  | 

— ChEMBL document CHEMBL1137305, “High antiplasmodial activity of novel plasmepsins I and II inhibitors” (J Med Chem, 2006)
